Experimental data as given in ChEMBL document CHEMBL6127151, “Cyclic Peptide C5aR1 Antagonist Design Using Solution Conformational Analysis Derived from Residual Dipolar Couplings” (ACS Med Chem Lett, 2024).

Experiments:
[1] = molecular target: T1, C5a anaphylatoxin chemotactic receptor 1 (Homo sapiens) (UniProt P21730); assay: Binding affinity to C5aR1 receptor (unknown origin) assessed as binding constant; conditions: time 10.0 min
T1 sequence (whole entry): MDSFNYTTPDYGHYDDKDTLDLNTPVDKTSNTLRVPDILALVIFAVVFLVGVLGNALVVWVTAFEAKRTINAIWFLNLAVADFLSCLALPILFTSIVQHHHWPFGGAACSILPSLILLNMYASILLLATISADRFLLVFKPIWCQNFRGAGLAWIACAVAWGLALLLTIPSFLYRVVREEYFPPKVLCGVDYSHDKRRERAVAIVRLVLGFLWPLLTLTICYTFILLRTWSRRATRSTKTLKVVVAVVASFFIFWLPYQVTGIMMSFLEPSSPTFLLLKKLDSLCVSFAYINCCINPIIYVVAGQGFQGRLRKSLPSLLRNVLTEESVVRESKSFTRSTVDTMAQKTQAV

[2] = Passive permeability across apical to basolateral side in dog RRCK cells incubated for 30 mins; assay type: ADME, cell-based, Canis lupus familiaris, MDCKII-LE; conditions: MDCK, read-out: permeability
In short: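 Passive absorptive permeability was measured from the apical to the basolateral side in RRCK cells after a 30 min preincubation. Values are reported as the mean, in 10–6 cm/s.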

Row | SMILES | Papp A→B at 0.5 h [2] [×10⁻⁶ cm/s] | Kb [1] [nM] | Kb ([1]; filed as antagonist) [nM]
1 | CCCC[C@@H]1NC(=O)[C@H](Cc2ccc(F)cc2)N(C)C(=O)[C@@H](CC2CCCCC2)NC(=O)[C@@H]2CCCN2C(=O)[C@@H](NC(=O)[C@@H](C)Cc2ccccc2)CCCN(C)C1=O | 2.6 | > 10000 | 
2 | C[C@@H](Cc1ccccc1)C(=O)N[C@H]1CCCN(C)C(=O)[C@H](Cc2ccccc2)NC(=O)[C@H](Cc2ccc(F)cc2)NC(=O)[C@@H](CC2CCCCC2)NC(=O)[C@H]([C@@H](C)O)NC1=O | 5.5 |  | 38.9
3 | CCN1CC[C@H](NC(=O)c2ccnn2-c2ccccc2)C(=O)N[C@@H]([C@@H](C)O)C(=O)N[C@@H](CC(C)C)C(=O)N[C@@H](Cc2ccc(F)cc2)C(=O)N[C@@H](Cc2ccccc2)CC1=O | 0.4 |  | 54
4 | C[C@@H](Cc1ccccc1)C(=O)N[C@H]1CCN(C)C(=O)C[C@H](Cc2ccccc2)NC(=O)[C@H](Cc2ccc(F)cc2)N(C)C(=O)[C@@H](CC2CCCCC2)NC(=O)[C@@H]2CCCN2C1=O | 2.1 |  | 127
5 | C[C@@H](Cc1ccccc1)C(=O)N[C@H]1CCCN(C)C(=O)[C@H](Cc2ccccc2)NC(=O)[C@H](Cc2ccc(F)cc2)NC(=O)[C@@H](CC2CCCCC2)NC(=O)[C@@H]2CCN2C1=O | 11.1 |  | 57.5
6 | C[C@@H](Cc1ccccc1)C(=O)N[C@H]1CCN(C)C(=O)C[C@H](Cc2ccccc2)NC(=O)[C@H](Cc2ccc(F)cc2)NC(=O)[C@@H](CC2CCCCC2)NC(=O)[C@@H]2CCCN2C1=O | 5 |  | 5.52

Further lines, with some results ahead:

Row | Papp A→B at 0.5 h [2] [×10⁻⁶ cm/s] | SMILES | Kb [1] [nM] | Kb ([1]; filed as antagonist) [nM]
7 | 4.2 | CCCC[C@H]1C(=O)N(C)CCC[C@H](NC(=O)[C@@H](C)Cc2ccccc2)C(=O)N2CCC[C@H]2C(=O)N[C@H](CC2CCCCC2)C(=O)N[C@@H](Cc2ccc(F)cc2)C(=O)N1C | > 9500 | 
8 | 3.4 | C[C@@H](Cc1ccccc1)C(=O)N[C@H]1CC[C@H]2CCCN2C(=O)[C@H](Cc2ccccc2)NC(=O)[C@H](Cc2ccc(F)cc2)NC(=O)[C@@H](CC2CCCCC2)NC(=O)[C@@H]2CCCN2C1=O |  | 46.5
9 | 6.5 | C[C@@H](Cc1ccccc1)C(=O)N[C@@H]1C(=O)N2CCC[C@H]2C(=O)N[C@H](CC2CCCCC2)C(=O)N[C@@H](Cc2ccc(F)cc2)C(=O)N[C@@H](Cc2ccccc2)C(=O)N2CCC1CC2 |  | 82.8
10 | 2.6 | C[C@@H](Cc1ccccc1)C(=O)N[C@H]1CCCN(C)C(=O)[C@H](Cc2ccccc2)NC(=O)[C@H](Cc2ccc(F)cc2)NC(=O)[C@@H](CC2CCCCC2)NC(=O)[C@@H]2CCCN2C1=O |  | 36.3
11 | 4.4 | CCCC[C@@H]1NC(=O)[C@H](Cc2ccc(F)cc2)NC(=O)[C@@H](CC2CCCCC2)N(C)C(=O)[C@@H]2CCCN2C(=O)[C@@H](NC(=O)[C@@H](C)Cc2ccccc2)CCCN(C)C1=O | > 10000 | 
